Usually GI50 stands for the concentration giving 50% growth inhibition. What is called IC50 is the concentration at which inhibition is half-maximal. Higher therefore signals a need for much substance.

One assay has as its system CAKI-1. Put plainly: inhibitory activity against renal tumor […] cell line. The assay is classed as functional. To be noted: Homo sapiens. The gist of the method: (§1)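 Tested in the NCI human cell line panel. GI50 = drug concentration (nM) giving growth inhibition to 50% of controls; values below 10 nM were taken as 10 nM in calculations.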
For a further assay, the system named is HCT-116. Description: inhibitory activity against colon HCT116 cell line. The class given is functional. The following applies: Homo sapiens. The gist of the method: as §1
The next assay concerns HT-29. Description: inhibitory activity against colon HT-29 cell line. The assay is classed as functional. To be noted: Homo sapiens. In a few lines: as §1
Assay [1] has as its system Jurkat. Put plainly: Concentration required to inhibit 50% growth of human Jurkat cells. The class given is functional, cell-based. In a few lines: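 Jurkat leukemia (JLC) cells seeded at 3.75 × 10^3 cells/well and exposed to drug for 4 days; growth measured by sulforhodamine assay. IC50 = drug concentration (nM) reducing cell number to 50% of control cultures. Independent assays in duplicate, coefficients of variation ca. 25%.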

In a further assay the test system is MCF7. Description: inhibitory activity against multi drug resistant MCF cell line. The class given is functional. The following applies: Homo sapiens, in the assay text read “MCF7 cell line” for “multi drug resistant MCF cell line”. The gist of the method:
as §1

The test system of assay [2] is Lewis lung carcinoma cell line. Put plainly: Inhibitory activity of tested against Murine Lewis lung carcinoma. The class given is functional, cell-based. To be noted: Mus musculus. In a few lines: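 Lewis lung carcinoma (LLTC) cells at 10^3 cells/well, 4-day continuous drug exposure, growth read by sulforhodamine assay. IC50 (nM) = concentration giving 50% of control cell number. Duplicate independent assays, CV ca. 25%.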

A further assay deals with NCI/ADR-RES. Put plainly: inhibitory activity against multi drug resistant NCI/ADR cell line. The class given is functional. The following applies: Homo sapiens. The gist of the method:
as §1

The test system of another assay is P388. Description: Inhibitory activity against Murine […]. The assay is classed as functional, cell-based. To be noted: Mus musculus. The gist of the method:
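Murine P388 leukemia cells seeded at 4.5 × 10^3 cells/well, cultured 3 days with drug; growth measured by [3H]TdR uptake. IC50 = drug concentration (nM) reducing cell number to 50% of controls. Independent assays in duplicate, CV ca. 25%.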

In a further assay the test system is SK-OV-3. Put plainly: inhibitory activity against ovarian carcinoma SKOV3 cell line. To be noted: Homo sapiens. The assay is classed as functional. The gist of the method:
as §1

The subject of assay [3] is Jurkat. Put plainly: Ratio of inhibitory activity against amsacrine resistant jurkat cells to inhibitory activity against wild type human jurkat cells. The class given is functional. In a few lines:
(§2)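 Wild-type Jurkat (JLC) and its amsacrine-resistant (JLA) or doxorubicin-resistant (JLD) sublines each seeded at 3.75 × 10^3 cells/well, 4 days with drug, sulforhodamine read-out. IC50 (nM) for 50% of control cell number; ratio = resistant-line IC50 divided by JLC IC50. Duplicate assays, CV ca. 25%.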

Assay [4] concerns Jurkat. Put plainly: Ratio of inhibitory activity against doxorubicin resistant jurkat cells to inhibitory activity against wild type human jurkat cells. The class given is functional. The gist of the method: as §2

Consider `Cc1ccc2cc3cccc(C(=O)NCCCN(C)CCCNC(=O)c4cccc5cc6ccc(C)cc6nc45)c3nc2c1`, for which the concentration for 50% growth inhibition (GI50) turned out to be 669 nM in the assay with CAKI-1; 130 nM with HCT-116; 62 nM in the assay on HT-29; 530 nM in the assay on MCF7; 407 nM in the assay on NCI/ADR-RES; 3.04 µM in the assay on SK-OV-3. Further, the IC50 in the assay with Jurkat [1] was found to be 177 nM; in assay [2] it was 56 nM; in the assay on P388, 345 nM. Also, the Ratio with Jurkat [3] was 0.7; in the assay with Jurkat [4], 0.9.
For the compound `Cc1cccc2cc3cccc(C(=O)NCCCN(C)CCCNC(=O)c4cccc5cc6cccc(C)c6nc45)c3nc12`, the concentration for 50% growth inhibition (GI50) in the assay on CAKI-1 was under 10 nM; with HCT-116, under 10 nM; in the assay on HT-29, under 10 nM; with MCF7, under 10 nM; in the assay on NCI/ADR-RES, 116 nM; in the assay with SK-OV-3, 0.087 µM. The IC50 in the assay on Jurkat [1] came out at 11 nM; in [2], 1.8 nM; in the assay with P388, 23 nM. The Ratio in the assay with Jurkat [3] is 0.4; with Jurkat [4], 0.7.
As for `Cc1ccc2nc3c(C(=O)NCCCN(C)CCCNC(=O)c4cccc5cc6cc(C)ccc6nc45)cccc3cc2c1`, the concentration for 50% growth inhibition (GI50) amounted to 268 nM with CAKI-1; 12 nM in the assay with HCT-116; 34 nM with HT-29; 190 nM in the assay with MCF7; 480 nM with NCI/ADR-RES; 1.18 µM in the assay on SK-OV-3. For the same compound, the results for the IC50 (with Jurkat [1]; in assay [2]; with P388) were 275 nM, 73 nM and 270 nM, respectively. The figures for the Ratio with Jurkat [3] and in the assay with Jurkat [4] were 0.9 and 1.1, respectively.
In the case of `CN(CCCNC(=O)c1cccc2cc3cccc(Cl)c3nc12)CCCNC(=O)c1cccc2cc3cccc(Cl)c3nc12`, the GI50 in the assay on CAKI-1 worked out at 95.9 nM; with HCT-116, 14 nM; in the assay on HT-29, 31 nM; in the assay with MCF7, 167 nM; with NCI/ADR-RES it was 1200 nM; in the assay with SK-OV-3, 12 µM. Further, the values for the IC50 (in the assay on Jurkat [1]; in [2]; in the assay on P388) were 33 nM, 8 nM and 46 nM, respectively. In addition, the Ratio in the assay on Jurkat [3] is on record as 0.55; in the assay on Jurkat [4] it was 1.
As for `Cc1ccc2cc3ccccc3nc2c1C(=O)NCCCN(C)CCCNC(=O)c1c(C)ccc2cc3ccccc3nc12`, the GI50 in the assay on CAKI-1 worked out at 6360 nM; with HCT-116 it was 446 nM; in the assay on HT-29 it was 1430 nM; in the assay on MCF7 it was 3030 nM; in the assay with NCI/ADR-RES it was 16000 nM; in the assay with SK-OV-3, 13 µM. Besides, the half-maximal inhibitory concentration (IC50) in the assay with Jurkat [1] stood at 1300 nM; in assay [2], 2400 nM; in the assay with P388 it was 3500 nM. Further, the results for the Ratio in the assay with Jurkat [3] and in the assay on Jurkat [4] were 0.9 and 1, respectively.
On to `COc1cccc2cc3cccc(C(=O)NCCCN(C)CCCNC(=O)c4cccc5cc6cccc(OC)c6nc45)c3nc12`, for which the GI50 in the assay with CAKI-1 was found to be 1490 nM; with HCT-116, 330 nM; with HT-29, 103 nM; in the assay on MCF7, 394 nM; with NCI/ADR-RES, 1390 nM; in the assay with SK-OV-3 it was 12 µM. In addition, the half-inhibitory concentration (IC50) in the assay with Jurkat [1] was 345 nM; in assay [2] it was 170 nM; in the assay on P388, 430 nM. In addition, the Ratio in the assay with Jurkat [3] amounted to 0.5; in the assay with Jurkat [4] it was 0.8.
On to `CN(CCCNC(=O)c1cccc2cc3c(Cl)cccc3nc12)CCCNC(=O)c1cccc2cc3c(Cl)cccc3nc12`, for which the concentration for 50% growth inhibition (GI50) came to 450 nM in the assay on CAKI-1; 216 nM with HCT-116; 120 nM in the assay with HT-29; 614 nM in the assay on MCF7; 624 nM in the assay on NCI/ADR-RES; 1.07 µM in the assay on SK-OV-3. Also, the figures for the IC50 (in the assay on Jurkat [1]; in assay [2]; in the assay on P388) were 238 nM, 123 nM and 750 nM, respectively. The Ratio is given as 0.8 in the assay with Jurkat [3] and 1.2 with Jurkat [4].
For the compound `CN(CCCNC(=O)c1cccc2cc3ccc(Cl)cc3nc12)CCCNC(=O)c1cccc2cc3ccc(Cl)cc3nc12`, the GI50 in the assay with CAKI-1 was under 10 nM; in the assay with HCT-116, under 10 nM; in the assay on HT-29, under 10 nM; in the assay with MCF7, 13 nM; in the assay on NCI/ADR-RES, 274 nM; in the assay on SK-OV-3, 11 µM. For the same compound, the IC50 in the assay on Jurkat [1] stood at 51 nM; in assay [2] it was 13 nM; in the assay on P388 it was 66 nM. Also, the results for the Ratio in the assay with Jurkat [3] and in the assay with Jurkat [4] were 0.5 and 0.9, respectively.
For the compound `Cc1cc(C(=O)NCCCN(C)CCCNC(=O)c2cc(C)cc3cc4ccccc4nc23)c2nc3ccccc3cc2c1`, the GI50 was 247 nM in the assay with CAKI-1; under 10 nM in the assay on HCT-116; 265 nM in the assay with HT-29; 546 nM in the assay on MCF7; 657 nM with NCI/ADR-RES; 0.46 µM in the assay on SK-OV-3. Also, the IC50 in the assay on Jurkat [1] was found to be 255 nM; in assay [2], 67 nM; with P388 it was 220 nM. For the same compound, the Ratio is on record as 0.7 with Jurkat [3] and 1.1 in the assay on Jurkat [4].
In the case of `CN(CCCNC(=O)c1cccc2cc3ccccc3nc12)CCCNC(=O)c1cccc2cc3ccccc3nc12`, the concentration for 50% growth inhibition (GI50) with CAKI-1 was 14 nM; in the assay on HCT-116, under 10 nM; with HT-29 it was under 10 nM; in the assay on MCF7 it was 24 nM; with NCI/ADR-RES it was 408 nM; in the assay on SK-OV-3 it was 8.57 µM. Also, the IC50 in the assay with Jurkat [1] was 110 nM; in assay [2], 30 nM; in the assay on P388, 130 nM. The values for the Ratio with Jurkat [3] and with Jurkat [4] were 0.7 and 0.8, respectively.
Consider `CN(CCCNC(=O)c1cccc2cc3cccc(F)c3nc12)CCCNC(=O)c1cccc2cc3cccc(F)c3nc12`, for which the GI50 in the assay on CAKI-1 is 34 nM; in the assay on HCT-116 it was under 10 nM; in the assay on HT-29, under 10 nM; in the assay with MCF7, under 10 nM; with NCI/ADR-RES, 93 nM; with SK-OV-3, 0.845 µM. The 50% inhibitory concentration (IC50) in the assay on Jurkat [1] was found to be 49 nM; in assay [2], 35 nM; in the assay with P388 it was 16 nM. For the same compound, the results for the Ratio with Jurkat [3] and with Jurkat [4] were 0.6 and 0.9, respectively.
As to `CCc1cccc2cc3cccc(C(=O)NCCCN(C)CCCNC(=O)c4cccc5cc6cccc(CC)c6nc45)c3nc12`, the GI50 was determined as 104 nM in the assay on CAKI-1; 221 nM in the assay with HCT-116; 1390 nM with HT-29; 265 nM with MCF7; 1340 nM in the assay with NCI/ADR-RES; 10 µM in the assay with SK-OV-3. The values for the IC50 (in the assay with Jurkat [1]; in [2]; with P388) were 113 nM, 27 nM and 170 nM, respectively. In addition, the Ratio in the assay on Jurkat [3] came to 0.7; in the assay with Jurkat [4], 0.9.
Take `CN(CCCNC(=O)c1c(Cl)ccc2cc3ccccc3nc12)CCCNC(=O)c1c(Cl)ccc2cc3ccccc3nc12`: the GI50 with CAKI-1 amounted to 4580 nM; with HCT-116, 171 nM; in the assay on HT-29, 727 nM; with MCF7, 488 nM; in the assay with NCI/ADR-RES it was 37000 nM; in the assay on SK-OV-3, 8.38 µM. The half-maximal inhibitory concentration (IC50) in the assay with Jurkat [1] is 900 nM; in [2] it was 2980 nM; in the assay with P388, over 200000 nM. The values for the Ratio in the assay with Jurkat [3] and in the assay with Jurkat [4] were 0.9 and 1.2, respectively.
Take `CN(CCCNC(=O)c1cccc2cc3cccc(C(F)(F)F)c3nc12)CCCNC(=O)c1cccc2cc3cccc(C(F)(F)F)c3nc12`: the GI50 was 600 nM in the assay on CAKI-1; 32 nM in the assay on HCT-116; 33 nM in the assay on HT-29; 79 nM in the assay with MCF7; 1290 nM in the assay with NCI/ADR-RES; 1.26 µM in the assay with SK-OV-3. The IC50 with Jurkat [1] stood at 115 nM; in assay [2], 39 nM; in the assay on P388 it was 240 nM. Moreover, the values for the Ratio in the assay on Jurkat [3] and with Jurkat [4] were 0.85 and 1.1, respectively.
